Measurements collected from several papers.
Compare with care: the assays were run in different laboratories.
Target: Vascular endothelial growth factor receptor 1 (FLT1, Homo sapiens, UniProt P17948)

SMILES	assay	setting	endpoint	value
C#Cc1n[nH]c2c(-c3cn([C@@H](C)c4ccccn4)c(=O)[nH]c3=O)cc(F)cc12	enzyme activity, inhibitor	0.1 µM	inhibition	2%
COCc1c(-c2cc3cc(C)cc(OC)c3s2)c2c(N)ncnn2c1CN1CCNC(=O)C1	cell-free assay, competition with immobilised ligand	1 µM	inhibition	91.7%
Cc1ncc(C)n2nc(/C=C/c3nc(N4CCCC4)cc(N4CCOCC4)n3)nc12	enzyme activity, inhibitor	10 µM	inhibition	-6%
C#Cc1n[nH]c2c(-c3cn([C@@H](C)c4ccccc4)c(=O)[nH]c3=O)cc(F)cc12	enzyme activity, inhibitor	0.1 µM	inhibition	1.9%
CC(C)(C)c1cc(C=C(C#N)C#N)cc(Br)c1O	enzyme activity, inhibitor	0.5 µM	remaining activity	92.5%
Cn1cc(-c2cc(F)cc(N3CCn4c(cc5c4CCCC5)C3=O)c2CO)cc(Nc2ccc(N3CCN(C4COC4)CC3)cn2)c1=O	enzyme activity, inhibitor	0.1 µM	inhibition	5%
O=C(Nc1cccnn1)N1CCN([C@@H]2CCOc3cc(C(F)(F)F)ccc32)CC1	enzyme activity, inhibitor	20 µM	inhibition	2%
Cn1cc(-c2cccc(N3CCc4c(sc5c4CC(C)(C)C5)C3=O)c2CO)cc(Nc2ccncn2)c1=O	enzyme activity, inhibitor	1 µM	inhibition	2%
COc1ncccc1-c1cnn2ccc(N3CCN(C(=O)OC(C)C)CC3)nc12	binding, competition with immobilised ligand	1 µM	remaining binding	100%
Cn1cncc1[C@](O)(COc1ccc(C#N)cc1-c1ccc(OC(F)(F)F)cc1)c1ccc(C#N)cc1	cell-free assay, competition with immobilised ligand	1 µM	remaining binding	98%
Nc1ncc(-c2nc(N3CCOCC3)nc(N3CCOCC3)n2)c(C(F)F)n1	cell-free assay, competition with immobilised ligand	10 µM	remaining binding	91%
O=c1[nH]c2ccccc2n1C1CCN(Cc2ccc(-c3[nH]c4cc5ncnc5cc4nc3-c3ccccc3)cc2)CC1	cell-free assay	0.5 µM	remaining signal	92.2%
